KLK5 inh: inhibitors of human kallikrein 5; inhibition, % at 5 µM; AID 873; recombinant hK5, fluorogenic AMC substrate cleavage; 210,000 tested, 0.59% active;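 active = inhibition of 40% or more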;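 note: 0% = enzyme controls without compound and 100% = no-enzyme blanks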
Target sequence (Q9Y337 67-293 limits assumed): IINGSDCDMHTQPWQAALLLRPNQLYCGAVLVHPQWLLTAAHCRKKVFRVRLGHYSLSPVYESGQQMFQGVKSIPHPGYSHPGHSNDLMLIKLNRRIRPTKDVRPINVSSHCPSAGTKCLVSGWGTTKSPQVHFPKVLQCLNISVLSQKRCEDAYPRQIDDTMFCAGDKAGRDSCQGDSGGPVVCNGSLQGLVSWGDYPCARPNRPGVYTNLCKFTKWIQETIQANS
m-calpain inh: blocks pig calpain II enzyme activity. inhibition, % at 16 µM. purified calpain II, fluorogenic peptide substrate, 30 min. 220,000 tested, 0.37% active;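 active = inhibition above about 50%, limit read from the data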
Thrombin inh: blocks human thrombin protease activity; AID 1046; alpha-thrombin, Boc-VPR-AMC fluorogenic substrate cleavage; 220,000 tested, 0.26% active; inhibition, % at 5 µM;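 active = inhibition at or above 40%; inactive = inhibition below 40%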;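 note: 0% = enzyme with no compound and 100% = wells without enzyme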
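Material: Human alpha-thrombin protein | Buffer or medium: pH 7.5 Tris-saline with Tween 20 | Reagent: Boc-VPR-AMC substrate, 15 µM final | Schedule: Reaction at ambient temperature | Detection: AMC fluorescence at 355 nm excitation and 460 nm emission | Evaluation: Percent inhibition scaled between no-compound controls and no-enzyme blanks | Controls: no-compound enzyme wells and no-enzyme blanks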
FXIIa inh 1536: factor XIIa (human) inhibition | P00748 | purified FXIIa, Boc-QGR-AMC fluorogenic substrate, 2 h | inhibition, % at 5 µM | 220,000 tested, 0.3% active | AID 800; in the data active = inhibition above about 40%;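 note: 0% = enzyme with no compound and 100% = blank without enzyme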
FXIa inh: blocks human coagulation factor XIa protease activity. purified FXIa, Boc-Glu-Ala-Arg-AMC fluorogenic substrate. AID 798. inhibition, % at 5 µM. 220,000 tested, 0.14% active;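 active = inhibition of at least 40%; inactive = inhibition below 40%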;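 note: fluorescence of freed AMC excited at 355 nm; 0% = enzyme without compound and 100% = no enzyme blank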
* marks the source's active call; other numbers are inactive results. Hits are enriched below; roughly 1.4% of the tested compounds scored in any of these assays.

`O=C(COC(=O)c1cc(=O)c2ccccc2o1)NC1CCCCC1` gave KLK5 inh 18.7, m-calpain inh 18.1, Thrombin inh 12.1, FXIIa inh 1536 27.2 and FXIa inh 41.9*.
CCOc1cc(/C=N/Nc2nc(Nc3ccccc3)nc(N3CCCCC3)n2)ccc1OCC(=O)O was read as KLK5 inh 44.7*, m-calpain inh -5.1, Thrombin inh -9.4, FXIIa inh 1536 18.9 and FXIa inh 24.4.
O=C(CN(C(=O)CSc1nnc(COc2ccccc2)o1)c1ccc(F)cc1)NC1CCCCC1 was read as KLK5 inh 129.5*, m-calpain inh 48.1, Thrombin inh 25.0, FXIIa inh 1536 31.2 and FXIa inh 6.1.
Screening COc1ccc2c(=O)cc(-c3cccnc3)oc2c1OC returned KLK5 inh 0.7, m-calpain inh -9.2, Thrombin inh 2.1, FXIIa inh 1536 10.8 and FXIa inh 1.2.
For COC(=O)[C@@H](NC(=O)NC(C)CCc1ccccc1)C(C)C (some centres not stated) the results were KLK5 inh -4.4, m-calpain inh -31.7, Thrombin inh -7.7, FXIIa inh 1536 17.9 and FXIa inh 5.4.
Screening Nc1ncnc2nc(SCCN3CCCCC3)[nH]c12 returned KLK5 inh -18.1, m-calpain inh 6.0, Thrombin inh 76.2*, FXIIa inh 1536 -2.8 and FXIa inh -10.3.
COc1ccc(Oc2ccccc2C=O)cc1 was read as KLK5 inh 50.6*, m-calpain inh 2.7, Thrombin inh 19.6, FXIIa inh 1536 19.7 and FXIa inh 3.7.
`COc1ccc(N2C(=O)CC(Nc3cccc([N+](=O)[O-])c3)C2=O)cc1` (configuration not stated) gave KLK5 inh 41.6*, m-calpain inh 18.6, Thrombin inh 16.9, FXIIa inh 1536 44.4* and FXIa inh 18.2.
For CCOC(=O)C1CCCN(C(=O)CSc2ccc(NC(C)=O)cc2)C1 (configuration not stated) the results were KLK5 inh -4.6, m-calpain inh 62.7*, Thrombin inh -5.4, FXIIa inh 1536 4.4 and FXIa inh -4.2.
For COc1cc(CNc2ccc(O)cc2)cc(Br)c1OCc1ccccc1F the results were KLK5 inh -0.9, m-calpain inh 34.9, Thrombin inh -5.4, FXIIa inh 1536 10.4 and FXIa inh 2.5.
Screening COc1ccc(NC(NC(=O)c2cccnc2)C(Cl)(Cl)Cl)cc1 (configuration not stated) returned KLK5 inh 13.7, m-calpain inh 15.9, Thrombin inh 12.5, FXIIa inh 1536 54.7* and FXIa inh 29.5.
Screening CC1(C)CC(=O)C(CC(=O)Nc2cc(C(F)(F)F)ccc2Cl)C(=O)C1 returned m-calpain inh -2.3, Thrombin inh -0.2, FXIIa inh 1536 10.8 and FXIa inh 1.7.
For C(=N\c1ncnc2sccc12)/NOCc1ccccc1 the results were KLK5 inh -0.4, m-calpain inh -7.5, Thrombin inh -1.0, FXIIa inh 1536 3.9 and FXIa inh 6.0.
COCCn1c(CN2CCN(C)CC2)nc2c1c(=O)n(C)c(=O)n2C was read as KLK5 inh 11.3, m-calpain inh 85.1*, Thrombin inh 1.8, FXIIa inh 1536 6.8 and FXIa inh -1.9.
Screening Cc1cccc(N2C(=O)CSC23CCCCC3)c1 returned KLK5 inh -0.7, m-calpain inh -7.5, Thrombin inh -4.3, FXIIa inh 1536 9.7 and FXIa inh -2.3.
`COc1cc(/C=N/NC(=O)C(=O)Nc2ccccn2)ccc1O` gave KLK5 inh 69.8*, m-calpain inh 39.9, Thrombin inh 28.9, FXIIa inh 1536 3.8 and FXIa inh 11.5.
N=C1/C(=C\c2ccc(OCc3ccccc3)cc2)C(=O)N=C2SC(N3CCCC3)=NN12 was read as KLK5 inh 2.2, m-calpain inh -5.7, Thrombin inh -0.1, FXIIa inh 1536 7.9 and FXIa inh 7.5.
For CCc1nnc(NC(=O)CCC(=O)N2CCN(C3CCCCC3)CC2)s1 the results were KLK5 inh 3.5, m-calpain inh -27.7, Thrombin inh -1.2, FXIIa inh 1536 14.8 and FXIa inh 7.6.
Cc1cc2c(C)nc(N/N=C/c3ccc(F)cc3)nc2o1 was read as KLK5 inh -19.7, m-calpain inh 0.5, Thrombin inh -3.9, FXIIa inh 1536 7.4 and FXIa inh 8.8.
For CCn1ncc(Br)c1C(=O)Nc1cc([N+](=O)[O-])ccc1C the results were KLK5 inh 3.4, m-calpain inh 16.2, Thrombin inh 54.3*, FXIIa inh 1536 23.0 and FXIa inh 19.0.
COC(=O)C1=C(N)c2c(F)cccc2C1(C#N)c1ccc(F)cc1 (configuration not stated) was read as KLK5 inh 1.4, m-calpain inh -35.6, Thrombin inh 0.2, FXIIa inh 1536 17.7 and FXIa inh 6.9.
Screening COc1ccc(C2C(C(=O)/C=C/c3ccco3)=C(O)C(=O)N2CCN2CCOCC2)cc1OC (configuration not stated) returned KLK5 inh -10.0, m-calpain inh -39.6, Thrombin inh 1.4, FXIIa inh 1536 1.1 and FXIa inh -3.1.
`Cc1ccc(CNc2ncc(-c3ccccc3)n2C)o1` gave KLK5 inh -10.4, m-calpain inh 1.0, Thrombin inh -2.5, FXIIa inh 1536 -1.6 and FXIa inh -8.2.
For COc1cccc(NC(=S)N(CCCN2CCCC2)Cc2ccco2)c1 the results were KLK5 inh 3.1, m-calpain inh -26.9, Thrombin inh 95.1*, FXIIa inh 1536 10.2 and FXIa inh -0.5.
`O=C(O)c1cc(Sc2ccc(Br)cc2)nc2ccccc12` gave KLK5 inh 43.2*, m-calpain inh 10.1, Thrombin inh 2.6, FXIIa inh 1536 36.9 and FXIa inh 31.1.
Screening CCC(=O)Nc1ccc(NC(=O)CSc2nnnn2CC)cc1C returned KLK5 inh 72.5*, m-calpain inh -0.8, Thrombin inh 27.0, FXIIa inh 1536 13.8 and FXIa inh 11.1.
O=C(OCc1nnc(-c2ccccc2)o1)c1ccc2c(c1)OCO2 was read as KLK5 inh -10.9, m-calpain inh 72.4*, Thrombin inh -0.5, FXIIa inh 1536 15.8 and FXIa inh 7.6.
`CCc1cc2c(SCC(=O)N(C)C3CCS(=O)(=O)C3)ncnc2s1` (configuration not stated) gave KLK5 inh 36.9, m-calpain inh 7.1, Thrombin inh 18.9, FXIIa inh 1536 22.6 and FXIa inh 51.0*.
Cc1cccc(C)c1N1CCN(C(=O)N2CCCCC2)CC1 was read as KLK5 inh 4.3, m-calpain inh 12.2, Thrombin inh -1.4, FXIIa inh 1536 3.9 and FXIa inh -3.2.
`Cc1cc(N2CCN(c3ccccc3)CC2)nc(N)n1` gave KLK5 inh -12.5, m-calpain inh -12.5, Thrombin inh -2.6, FXIIa inh 1536 4.8 and FXIa inh -1.6.
`COCc1[nH][nH]c(=O)c1C=NCC(=O)OC` gave KLK5 inh 4.0, m-calpain inh 4.2, Thrombin inh -0.1, FXIIa inh 1536 10.9 and FXIa inh 2.0.
